Active and inactive are the calls of the source. The rule behind the calls is not given here.
How the values were obtained:
Type in all cases: cell-based
[1] = target: Toll-like receptor 3 (Homo sapiens) (UniProt O15455); assay: Agonist activity at human TLR3 expressed in HEK293 cells assessed as induction of NF-kB activation-mediated SEAP production at 25 uM after 24 hrs by HTS assay relative to control
How it was run: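 hTLR3 HEK293 SEAP reporter cells seeded at 5 × 10^4 cells/well for 24 h, exposed to 25 μM for 24 h. Supernatant SEAP detected with QUANTI-Blue (1 h, 37 °C, OD 620 nm). Activation normalized to untreated cells and expressed as fold change.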

[2] = target: T1, Toll-like receptor 3 (Homo sapiens, UniProt O15455); assay: Agonist activity at human TLR3 expressed in HEK293 cells assessed as induction of NF-kB activation-mediated SEAP production after 24 hrs by HTS assay
T1 sequence (O15455 whole entry): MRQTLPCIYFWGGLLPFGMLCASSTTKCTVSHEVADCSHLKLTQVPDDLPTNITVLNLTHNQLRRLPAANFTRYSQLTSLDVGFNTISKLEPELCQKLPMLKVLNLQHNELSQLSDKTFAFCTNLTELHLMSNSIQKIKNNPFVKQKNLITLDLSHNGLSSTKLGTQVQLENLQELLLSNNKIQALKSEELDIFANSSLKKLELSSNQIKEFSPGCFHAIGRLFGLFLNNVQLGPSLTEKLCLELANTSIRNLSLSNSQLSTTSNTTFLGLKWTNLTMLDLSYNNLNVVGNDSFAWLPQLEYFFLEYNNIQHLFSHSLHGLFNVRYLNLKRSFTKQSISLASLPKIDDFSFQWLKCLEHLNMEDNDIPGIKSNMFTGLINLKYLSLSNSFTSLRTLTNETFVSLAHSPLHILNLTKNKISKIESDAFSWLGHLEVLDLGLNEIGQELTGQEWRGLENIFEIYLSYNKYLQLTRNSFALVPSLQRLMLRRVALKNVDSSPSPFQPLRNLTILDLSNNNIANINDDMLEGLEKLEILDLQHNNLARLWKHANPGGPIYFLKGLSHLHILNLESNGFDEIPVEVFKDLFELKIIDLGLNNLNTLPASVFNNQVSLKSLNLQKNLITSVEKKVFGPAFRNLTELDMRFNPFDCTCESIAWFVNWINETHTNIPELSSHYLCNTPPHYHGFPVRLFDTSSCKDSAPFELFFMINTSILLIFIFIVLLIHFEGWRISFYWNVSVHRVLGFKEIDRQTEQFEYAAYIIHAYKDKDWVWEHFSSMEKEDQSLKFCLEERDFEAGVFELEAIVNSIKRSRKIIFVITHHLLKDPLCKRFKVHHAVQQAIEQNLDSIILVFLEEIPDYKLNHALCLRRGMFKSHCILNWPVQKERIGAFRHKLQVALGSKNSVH
How it was run: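 Stable HEK293 lines expressing a single hTLR plus a SEAP reporter, grown in DMEM/10% FBS with selective antibiotics. Seeded at 5 × 10^4 cells/well for 24 h at 37 °C, then treated 24 h. Supernatant mixed with QUANTI-Blue, 1 h at 37 °C, OD 620 nm. Cognate agonists: Pam3CSK4 (TLR2), poly I:C (TLR3), LPS (TLR4), FLA-BS (TLR5), R848 (TLR7). EC50 as mean ± SD.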

[3] = test system: HEK293; assay: Cytotoxicity against HEK293 cells at 25 uM; conditions: human, hek293, 25 µM
[4] = organism: Homo sapiens; assay: Activation of NF-kB in HEK293 cells assessed as SEAP production at 30 uM after 24 hrs by HTS assay
How it was run: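 hTLR3-transfected HEK293 cells carrying an NF-κB-inducible SEAP reporter, seeded at 20,000 cells/well in duplicate; library compounds in DMSO at 30 μM final. Poly I:C 5 μg/mL as positive control; cells + medium + DMSO as negative control. SEAP in supernatant read by QUANTI-Blue; hits ranked on RMS values.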

[5] = target: Toll-like receptor 3 (Homo sapiens) (UniProt O15455); assay: Agonist activity at human TLR3 expressed in HEK293 cells assessed as induction of NF-kB activation-mediated SEAP production at 30 uM after 24 hrs by HTS assay
How it was run: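 HTS in HEK293 cells stably expressing human TLR3 plus an NF-κB-inducible SEAP reporter, seeded at 20,000 cells/well and run in duplicate. Library compounds in DMSO at 30 μM final. Poly I:C 5 μg/mL served as positive control and cells + medium + DMSO as negative control. SEAP in supernatant read by QUANTI-Blue; assay quality judged by Z′ factor.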

Structure (SMILES)	fold change (FC) [1]	further results
CC1(C)C=Cc2cc(OCc3ccc([N+](=O)[O-])c(F)c3)c(OCc3ccc([N+](=O)[O-])c(F)c3)cc2O1	1.24	
O=[N+]([O-])c1ccc(COc2cc3c(cc2OCc2ccc([N+](=O)[O-])cc2)OC2(C=C3)CCCCCC2)cc1	1.07	
CC1(C)C=Cc2cc(OCc3cccc([N+](=O)[O-])c3)c(OCc3cccc([N+](=O)[O-])c3)cc2O1	1.1	
COc1ccc(COc2cc3c(cc2OCc2ccc(OC)c(F)c2)C(=O)CC(C)(C)O3)cc1F	1.08	
CC1(C)CC(=O)c2cc(OCc3ccc([N+](=O)[O-])c(F)c3)c(OCc3ccc([N+](=O)[O-])c(F)c3)cc2O1	1.22	
CC1(C)C=Cc2cc(O)c(OCc3ccc([N+](=O)[O-])cc3)cc2O1	1.17	
COc1ccc(COc2cc3c(cc2OCc2ccc(OC)c(F)c2)C(O)CC(C)(C)O3)cc1F (stereo not given)	1.34	
CC1(C)CC(O)c2cc(OCc3ccc([N+](=O)[O-])cc3)c(OCc3ccc([N+](=O)[O-])cc3)cc2O1 (stereo not given)	2.5	EC50 [2]: 42.5 µM
CC1(C)C=Cc2cc(OCc3ccc(C(F)(F)F)cc3)c(OCc3ccc(C(F)(F)F)cc3)cc2O1	0.99	
CC1(C)CC(O)c2cc(OCc3ccc(C(F)(F)F)cc3)c(OCc3ccc(C(F)(F)F)cc3)cc2O1 (stereo not given)	2.36	
COc1ccc(COc2cc3c(cc2OCc2ccc(OC)c(F)c2)OC(C)(C)C=C3)cc1F	1.06	
CC1(C)CC(=O)c2cc(OCc3ccc(F)c(F)c3)c(OCc3ccc(F)c(F)c3)cc2O1	1.22	
O=[N+]([O-])c1ccc(COc2cc3c(cc2OCc2ccc([N+](=O)[O-])cc2)OC2(C=C3)CCCCC2)cc1	1	
CC1(C)CC(O)c2cc(OCc3ccc(F)c(F)c3)c(OCc3ccc(F)c(F)c3)cc2O1 (stereo not given)	0.95	
CC1(C)C=Cc2cc(OCc3ccc([N+](=O)[O-])cc3)c(OCc3ccc([N+](=O)[O-])cc3)cc2O1	5.34	Activity [3]: Non-Toxic; Activity [4]: inactive; EC50 [2]: 22.3 µM; Activity [5]: Active
CC1(C)C=Cc2cc(OCc3ccccc3)c(OCc3ccccc3)cc2O1	1.09	
COc1cc2c(cc1OCc1ccc([N+](=O)[O-])cc1)C=CC(C)(C)O2	1.19	
CCC1(CC)C=Cc2cc(OCc3ccc([N+](=O)[O-])cc3)c(OCc3ccc([N+](=O)[O-])cc3)cc2O1	1.16	
CC1(C)CC(=O)c2cc(OCc3ccc([N+](=O)[O-])cc3)c(OCc3ccc([N+](=O)[O-])cc3)cc2O1	1.76	
O=[N+]([O-])c1ccc(COc2cc3c(cc2OCc2ccc([N+](=O)[O-])cc2)OC2(C=C3)CCCC2)cc1	1.22	
CC1(C)C=Cc2cc(OCc3ccc(F)c(F)c3)c(OCc3ccc(F)c(F)c3)cc2O1	0.99	
CC1(C)C=Cc2cc(OCc3ccccc3[N+](=O)[O-])c(OCc3ccccc3[N+](=O)[O-])cc2O1	1.08	
CC1(C)C=Cc2cc(OC(=O)c3ccc([N+](=O)[O-])cc3)c(OC(=O)c3ccc([N+](=O)[O-])cc3)cc2O1	1.65	
CC1(C)CC(=O)c2cc(OCc3ccc(C(F)(F)F)cc3)c(OCc3ccc(C(F)(F)F)cc3)cc2O1	1.19	
CC1(C)CC(O)c2cc(OCc3ccc([N+](=O)[O-])c(F)c3)c(OCc3ccc([N+](=O)[O-])c(F)c3)cc2O1 (stereo not given)	2.34	

— ChEMBL document CHEMBL4014338, “Discovery of Small Molecules as Multi-Toll-like Receptor Agonists with Proinflammatory and Anticancer Activities” (J Med Chem, 2017)
